Reference: ChEMBL document CHEMBL4680346, “Novel arylcarbamate-N-acylhydrazones derivatives as promising BuChE inhibitors: Design, synthesis, molecular modeling and biological evaluation” (Bioorg Med Chem, 2021)

Assays:
[1] = molecular target: T1, Cholinesterase (Equus caballus, UniProt P81908); assay: Non-Competitive inhibition of equine serum BuChE using varying concentrations of butyrylthiocholine iodide as substrate by Lineweaver-burk plot analysis; format: cell-free
In short: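 Equine serum BuChE kinetics by the Ellman read-out with butyrylthiocholine at 0.025–2.0 mM. Run without inhibitor and with inhibitor at 0.5 and 1.0 µM. Reciprocal initial rate was plotted against reciprocal substrate concentration (Lineweaver-Burk) to assign the inhibition mode.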

[2] = molecular target: T1, Cholinesterase; assay: Inhibition of equine serum BuChE using butyrylthiocholine chloride as substrate preincubated for 15 mins followed by substrate addition and measured after 4 mins by Ellman's method; format: cell-free
[3] = molecular target: Cholinesterase (Equus caballus) (UniProt P81908); assay: Inhibition of equine serum BuChE at 10 uM using butyrylthiocholine chloride as substrate preincubated for 15 mins followed by substrate addition and measured after 4 mins by Ellman's method; format: cell-free; settings: time 19.0 min
Chain of Cholinesterase (Equus caballus) (P81908 whole entry): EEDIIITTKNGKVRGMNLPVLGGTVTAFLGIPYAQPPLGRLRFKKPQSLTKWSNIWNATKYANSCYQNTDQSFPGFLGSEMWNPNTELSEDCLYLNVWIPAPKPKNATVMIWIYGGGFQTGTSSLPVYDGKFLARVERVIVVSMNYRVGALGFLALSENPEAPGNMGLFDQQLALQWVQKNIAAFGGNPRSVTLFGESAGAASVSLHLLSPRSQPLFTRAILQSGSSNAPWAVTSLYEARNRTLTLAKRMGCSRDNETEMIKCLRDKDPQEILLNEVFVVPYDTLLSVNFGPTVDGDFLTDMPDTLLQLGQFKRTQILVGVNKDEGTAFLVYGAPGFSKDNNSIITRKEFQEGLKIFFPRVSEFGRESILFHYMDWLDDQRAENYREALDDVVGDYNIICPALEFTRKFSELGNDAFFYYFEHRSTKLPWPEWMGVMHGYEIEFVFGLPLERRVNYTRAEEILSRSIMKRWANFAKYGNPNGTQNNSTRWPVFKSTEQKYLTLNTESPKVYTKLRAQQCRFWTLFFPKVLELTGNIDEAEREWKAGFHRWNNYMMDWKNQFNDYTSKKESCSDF

[4] = molecular target: Cholinesterase (Equus caballus) (UniProt P81908); assay: Inhibition of equine serum BuChE at 100 uM using butyrylthiocholine chloride as substrate preincubated for 15 mins followed by substrate addition and measured after 4 mins by Ellman's method; format: cell-free
[5] = molecular target: Acetylcholinesterase (Electrophorus electricus, UniProt O42275); assay: Inhibition of Electrophorus electricus AChE using acetylthiocholine iodide as substrate preincubated for 15 mins followed by substrate addition and measured after 4 mins by Ellman's method
Chain of Acetylcholinesterase (O42275 whole entry): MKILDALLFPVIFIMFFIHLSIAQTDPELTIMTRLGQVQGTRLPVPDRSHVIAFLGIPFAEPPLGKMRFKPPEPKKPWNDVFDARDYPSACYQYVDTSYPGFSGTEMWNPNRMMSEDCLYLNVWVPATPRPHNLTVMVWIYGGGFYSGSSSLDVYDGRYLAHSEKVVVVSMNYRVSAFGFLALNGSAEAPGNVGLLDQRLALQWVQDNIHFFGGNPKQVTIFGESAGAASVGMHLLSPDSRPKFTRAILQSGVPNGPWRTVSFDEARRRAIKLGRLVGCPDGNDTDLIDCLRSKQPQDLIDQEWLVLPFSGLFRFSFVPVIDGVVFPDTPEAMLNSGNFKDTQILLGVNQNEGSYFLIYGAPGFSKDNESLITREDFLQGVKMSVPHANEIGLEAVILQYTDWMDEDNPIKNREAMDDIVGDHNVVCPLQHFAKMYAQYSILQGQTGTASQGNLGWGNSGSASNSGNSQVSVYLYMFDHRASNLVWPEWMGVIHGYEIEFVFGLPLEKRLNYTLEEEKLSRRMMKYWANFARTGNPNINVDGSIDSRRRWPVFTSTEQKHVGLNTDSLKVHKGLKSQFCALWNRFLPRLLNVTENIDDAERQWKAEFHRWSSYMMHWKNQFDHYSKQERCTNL

[6] = molecular target: Acetylcholinesterase (Electrophorus electricus) (UniProt O42275); assay: Inhibition of Electrophorus electricus AChE at 100 uM using acetylthiocholine iodide as substrate preincubated for 15 mins followed by substrate addition and measured after 4 mins by Ellman's method; settings: time 19.0 min
Chain of Acetylcholinesterase (Electrophorus electricus) (O42275 24-633 limits assumed): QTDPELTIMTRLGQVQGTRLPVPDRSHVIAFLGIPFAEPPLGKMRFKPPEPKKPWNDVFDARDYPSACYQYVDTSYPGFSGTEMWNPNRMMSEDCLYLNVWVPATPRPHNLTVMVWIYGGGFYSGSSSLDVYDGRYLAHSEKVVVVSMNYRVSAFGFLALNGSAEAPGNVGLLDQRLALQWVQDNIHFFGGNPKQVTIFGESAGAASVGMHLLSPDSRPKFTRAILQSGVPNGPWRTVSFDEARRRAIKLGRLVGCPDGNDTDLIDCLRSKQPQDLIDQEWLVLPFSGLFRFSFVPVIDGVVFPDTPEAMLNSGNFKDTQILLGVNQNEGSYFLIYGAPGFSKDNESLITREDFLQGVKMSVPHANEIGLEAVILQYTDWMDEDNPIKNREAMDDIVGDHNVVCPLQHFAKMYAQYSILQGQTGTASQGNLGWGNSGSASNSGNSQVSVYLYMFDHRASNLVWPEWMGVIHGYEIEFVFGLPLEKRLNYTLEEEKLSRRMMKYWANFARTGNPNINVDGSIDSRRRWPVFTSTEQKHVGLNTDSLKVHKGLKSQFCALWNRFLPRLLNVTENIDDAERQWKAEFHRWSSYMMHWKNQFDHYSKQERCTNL

T1 sequence (P81908 whole entry): as the sequence (P81908 whole entry) above

| SMILES | Ki [1] | IC50 [2] | inhibition [3] | inhibition [4] | IC50 [5] | inhibition [6] |
| --- | --- | --- | --- | --- | --- | --- |
| COc1cc(C(=O)N/N=C/c2ccccc2OC(=O)N(C)C)ccc1O | 97 µM | 0.07 µM | 73% | 77.8% | > 100 µM | 24.9% |
| CN(C)C(=O)Oc1ccc(/C=N/NC(=O)c2ccc(O)cc2)cc1 |  | > 100 µM | 10.4% | 31% | > 100 µM | 11.7% |
| COc1cc(/C=N/NC(=O)c2ccc(O)cc2)ccc1OC(=O)N(C)C |  | 0.94 µM | 68.4% | 73.4% | > 100 µM | 23.6% |
| CN(C)C(=O)Oc1ccccc1/C=N/NC(=O)c1cccc(O)c1 |  | 0.56 µM | 74.9% | 82% | > 100 µM | 18.2% |
| CN(C)C(=O)Oc1ccc(/C=N/NC(=O)c2cccc(O)c2)cc1 |  | 29.3 µM | 42.1% | 75.2% | > 100 µM | 9.65% |
| COc1cc(C(=O)N/N=C/c2ccc(OC(=O)N(C)C)cc2)ccc1O |  | 21.9 µM | 44.6% | 63.9% | > 100 µM | 20.1% |
| COc1cc(/C=N/NC(=O)c2cccc(O)c2)ccc1OC(=O)N(C)C |  | 7.65 µM | 50.1% | 62.2% | > 100 µM | 19.9% |
| COc1ccc(C(=O)N/N=C/c2ccccc2OC(=O)N(C)C)cc1OC |  | 0.31 µM | 62.1% | 74% | > 100 µM | 21.9% |
| CN(C)C(=O)Oc1ccccc1/C=N/NC(=O)c1ccc(O)cc1 |  | 0.18 µM | 76.4% | 80.9% | > 100 µM | 11.1% |
| COc1ccc(C(=O)N/N=C/c2ccc(OC(=O)N(C)C)c(OC)c2)cc1OC |  | 2.07 µM | 74.8% | 78.5% | > 100 µM | 24.7% |
| COc1ccc(C(=O)N/N=C/c2ccc(OC(=O)N(C)C)cc2)cc1OC |  | > 100 µM | 11.4% | 37.8% | > 100 µM | 28.3% |
| COc1cc(C(=O)N/N=C/c2ccc(OC(=O)N(C)C)c(OC)c2)ccc1O |  | 9.98 µM | 57.3% | 49.7% | > 100 µM | 29.2% |
